The values below come from article PMC11455621 (Structure (London, England : 1993), 2024).

In experiment [1] the target is T1, HsFN3K (Homo sapiens, UniProt Q9H479).
T1 sequence (Q9H479 1-309): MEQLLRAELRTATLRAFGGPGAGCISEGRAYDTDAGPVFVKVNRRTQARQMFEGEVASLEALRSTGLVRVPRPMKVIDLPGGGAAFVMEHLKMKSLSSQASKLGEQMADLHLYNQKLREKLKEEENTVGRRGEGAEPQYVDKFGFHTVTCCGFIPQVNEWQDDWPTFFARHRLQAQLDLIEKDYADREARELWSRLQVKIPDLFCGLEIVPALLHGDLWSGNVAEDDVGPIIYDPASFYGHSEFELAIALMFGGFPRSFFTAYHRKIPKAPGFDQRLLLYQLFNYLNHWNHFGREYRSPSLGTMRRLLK
Kind of experiment: Differential scanning fluorimetry. The format is binding. Conditions: DSF; for Tm increase versus HsFN3K alone: single ligand 250 μM.

Experiment [2] concerns the target T2, HsFN3K D234A (Homo sapiens, UniProt Q9H479, D234A).
T2 sequence (Q9H479 1-309 D234A): T1 sequence (Q9H479 1-309) with D234A
Kind of experiment: Differential scanning fluorimetry. The format is binding. The conditions noted are these: DSF.

Experiment [3] deals with T3, HsFN3K D217A (Homo sapiens, UniProt Q9H479, D217A).
T3 sequence (Q9H479 1-309 D217A): T1 sequence (Q9H479 1-309) with D217A
Briefly: Differential scanning fluorimetry. The format is binding. Conditions: DSF.

Experiment [4] has as its target T2, HsFN3K D234A. Briefly: Microscale thermophoresis. The format is binding. The conditions noted are these: MST.
Experiment [5] deals with T3, HsFN3K D217A. Kind of experiment: Microscale thermophoresis. The format is binding.
In experiment [6] the target is T4, HsFN3K H288A (Homo sapiens, UniProt Q9H479, H288A).
T4 sequence (Q9H479 1-309 H288A): T1 sequence (Q9H479 1-309) with H288A
Briefly: Differential scanning fluorimetry. The format is binding. The conditions noted are these: DSF.

The next experiment addresses T5, HsFN3K W219A (Homo sapiens, UniProt Q9H479, W219A).
T5 sequence (Q9H479 1-309 W219A): T1 sequence (Q9H479 1-309) with W219A
Kind of experiment: Differential scanning fluorimetry. The format is binding. Conditions: DSF.

For experiment [7], the target named is T6, HsFN3K H291A (Homo sapiens, UniProt Q9H479, H291A).
T6 sequence (Q9H479 1-309 H291A): T1 sequence (Q9H479 1-309) with H291A
Kind of experiment: Differential scanning fluorimetry. The format is binding. The conditions noted are these: DSF.

Experiment [8] has as its target T1, HsFN3K. Briefly: Microscale thermophoresis. The format is binding. The conditions noted are these: MST.
Experiment [9] concerns the target T6, HsFN3K H291A. Kind of experiment: ADP-Glo kinase kinetics, HsFN3K H291A. The format is biochemical. The conditions noted are these: H291A mutant vs WT HsFN3K. In short, it runs like this: (§1)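 E. coli BL21(DE3)-expressed human FN3K, MBP-His6 tag removed by TEV, at 0.5 μM. Reaction: 200 μM ATP, 10 mM MgCl2, 0–100 μM DMF, room temperature. Time points quenched with ADP-Glo reagent (40 min), then detection reagent (40 min). Luminescence converted to ADP by ATP-to-ADP conversion curves. v0 taken from the linear slope, then Michaelis–Menten fit. SEM from ≥2 independent experiments.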

Experiment [10] deals with T4, HsFN3K H288A. Briefly: ADP-Glo kinase kinetics, HsFN3K H288A. The conditions noted are these: H288A mutant vs WT HsFN3K. The format is biochemical. In short, it runs like this: as §1
The next experiment deals with T7, HsFN3K WT (Homo sapiens, UniProt Q9H479).
T7 sequence (Q9H479 1-309): T1 sequence (Q9H479 1-309)
Kind of experiment: Direct substrate phosphorylation assay. The format is biochemical. Conditions: glycated lysozyme 2mg/mL, 1 hour at 25°C (Figure S6D). In short, it runs like this:
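Lysozyme glycated with ribose or glucose (1:1 molar, 3 or 28 days, 50°C). Reaction: 10 or 20 μM FN3K, 2 mg/mL glycated lysozyme, 5 mM HEPES pH 7, 5 mM MgCl2, 100 μM ATP, 1 h at 25°C. Quenched in Laemmli dye, run on SDS-PAGE, fixed in methanol/acetic acid. Stained with Pro-Q Diamond, destained in acetonitrile/sodium acetate pH 4, imaged at 602 nm […]. Coomassie restain for loading.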

The target in experiment [11] is human Fructosamine-3-kinase (HsFN3K) (human) (UniProt Q9H479). Kind of experiment: intact protein LC-MS.
Experiment [12] has the same target. Kind of experiment: SEC.

Changes are numbered by the printed parent chain.

Turning to `Nc1ncnc2c1ncn2[C@@H]1O[C@H](COP(=O)(O)OP(=O)(O)NP(=O)(O)O)[C@@H](O)[C@H]1O` [AMP-PNP, adenylyl-imidodiphosphate], the “binding of ATP mimetic” value on HsFN3K [1] (HsFN3K WT (Figure S7)) was “readily bound to HsFN3K”.

With `Nc1ncnc2c1ncn2[C@@H]1O[C@H](COP(=O)(O)OP(=O)(O)OP(=O)([O-])[O-])[C@@H](O)[C@H]1O.[Na+].[Na+]` [ATP, Adenosine-5-triphosphate disodium salt], the “Tm shift in the presence of ATP or DMF individually or together” value at HsFN3K D234A [2] is given as “no observable Tm shift”. The “ligand binding by Tm shift” value at HsFN3K D217A [3] and at HsFN3K W219A was “retained the ability to bind ATP” throughout. Moreover, the “binding of ATP and DMF” value on HsFN3K D234A [4] is given as “impaired binding”. The Kd came to 3.5 ± 2.3 µM on HsFN3K D217A [5] (read-out: binding affinity (KD) for ATP, MST) and 3.9 ± 3.4 µM on HsFN3K [8] (read-out: binding affinity (KD) for ATP, fluorescently labeled HsFN3K WT, 25°C). Besides, the ATP binding entry at HsFN3K H288A [6] and on HsFN3K H291A [7] was “retained the ability to bind ATP” throughout. For the same compound, at HsFN3K [1] (HsFN3K WT, ligand 250 μM, apo Tm 56.9 ± 0.7°C), the “melting temperature (Tm) with ligand” value amounted to 63.2 ± 0.5 °C. The “Tm increase versus HsFN3K alone” value on HsFN3K [1] (HsFN3K WT) is ~ 6 °C.

On to `O=C(CN1CCOCC1)[C@@H](O)[C@H](O)[C@H](O)CO` [DMF, 1-Deoxy-1-morpholino-fructose], for which the “Tm shift in the presence of ATP or DMF individually or together” value on HsFN3K D234A [2] is reported as “no observable Tm shift”. The “increase of Km for DMF versus wildtype” value came out at 3.5 fold on HsFN3K H291A [9] and 3 fold at HsFN3K H288A [10]. Also, the “ligand binding by Tm shift” value is listed as “lost binding to DMF” at HsFN3K D217A [3] and “did not bind DMF” at HsFN3K W219A. For the same compound, at HsFN3K D234A [4], the “binding of ATP and DMF” value is given as “impaired binding”. For the same compound, the “binding of DMF” value on HsFN3K D217A [5] (MST) is “lost the ability to bind DMF”. The “Tm shift on DMF binding” value is 0.6 °C on HsFN3K H288A [6] and 3.6 °C on HsFN3K H291A [7]. Besides, on HsFN3K [8] (HsFN3K WT, absence of ATP), the “binding of DMF in the absence of ATP” value is “did not bind DMF”. Also, at HsFN3K [1] (HsFN3K WT, AMP-PNP instead of ATP (Figure S7)), the “substrate (DMF) engagement in presence of AMP-PNP” value is listed as “prevented substrate engagement”. Besides, at HsFN3K [1] (HsFN3K WT, ATP+DMF 250 μM), the “melting temperature (Tm) with both ATP and DMF” value is 65.2 ± 0.6 °C. Also, the “Tm shift of ATP and DMF compared to ATP alone” value at HsFN3K [1] (HsFN3K WT, DMF added with ATP) was ~ 2 °C. At HsFN3K [1] (HsFN3K WT), the “Tm increase versus HsFN3K alone” value is recorded as “did not alter the Tm”.

Turning to “glycated lysozyme: crystallization grade lysozyme incubated with ribose or glucose; protein substrate of FN3K”, the substrate phosphorylation entry with HsFN3K WT was “able to phosphorylate”.

“human Fructosamine-3-kinase (HsFN3K) (from UniProt Q9H479 1-309) (enzyme)”: the stoichiometry N in experiment [11] and in experiment [12] was 2 throughout.
